In ChEMBL document CHEMBL1132597, “Corticotropin-releasing hormone receptor antagonists: framework design and synthesis guided by ligand conformational studies” (J Med Chem, 1999):

Target: T1, Corticotropin-releasing factor receptor 1 (Rattus norvegicus, UniProt P35353)
T1 sequence (P35353 whole entry): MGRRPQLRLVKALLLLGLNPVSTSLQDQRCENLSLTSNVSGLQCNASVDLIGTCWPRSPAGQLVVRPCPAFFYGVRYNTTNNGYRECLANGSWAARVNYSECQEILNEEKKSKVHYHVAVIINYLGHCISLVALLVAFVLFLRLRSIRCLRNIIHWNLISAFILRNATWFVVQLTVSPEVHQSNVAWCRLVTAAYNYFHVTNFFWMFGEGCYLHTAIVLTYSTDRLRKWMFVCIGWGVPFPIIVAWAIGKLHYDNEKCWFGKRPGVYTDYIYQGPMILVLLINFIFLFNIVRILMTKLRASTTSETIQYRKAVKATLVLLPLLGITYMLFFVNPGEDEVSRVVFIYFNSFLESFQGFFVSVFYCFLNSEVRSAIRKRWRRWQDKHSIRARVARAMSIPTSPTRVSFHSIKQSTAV
Assay: Binding affinity was determined against corticotropin releasing factor receptor 1
In short: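 Rat CRH1 receptor-binding assay run in pH 7.2 buffer; affinity reported as Ki.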

SMILES	Ki (read-out: Ki) [nM]	Ki
Cc1ccnc2c1c(C#N)cn2-c1ccc(C(C)C)cc1Br	> 10000	–
Cc1cc(Cl)c2c(C#N)cn(-c3ccc(C(C)C)cc3Br)c2n1	722	–
Cc1cc(N2CCOCC2)c2c(C#N)cn(-c3ccc(C(C)C)cc3Br)c2n1	112	–
Cc1ccc2c(C#N)cn(-c3ccc(C(C)C)cc3Br)c2[n+]1[O-]	> 10000	–
Cc1cc(Cl)nc2c1c(C#N)cn2-c1ccc(C(C)C)cc1Br	446	–
COc1cc(Br)c(-n2ccc3c(C)cc(C)nc32)c(OC)c1	1	–
Cc1cc(C)c2c(C#N)cn(-c3ccc(C(C)C)cc3Br)c2n1	363	–
CCN(c1nc(C)cc(Cl)n1)c1ccc(C(C)C)cc1I	–	Not reliable
Cc1ccnc2c1ccn2-c1ccc(C(C)C)cc1Br	> 10000	–
Cc1cc(-c2ccccc2)nc2c1ccn2-c1ccc(C(C)C)cc1Br	> 10000	–
Cc1cc(-c2ccccc2)c2ccn(-c3ccc(C(C)C)cc3Br)c2n1	36	–
Cc1cc(-c2ccccc2)nc2c1c(C#N)cn2-c1ccc(C(C)C)cc1Br	> 100000	–
Cc1cc(C)c2ccn(-c3ccc(C(C)C)cc3Br)c2n1	47	–
COc1cc(Br)c(-n2cc(C#N)c3c(C)cc(C)nc32)c(OC)c1	29	–
Cc1cc(C)c2c(C(=O)O)cn(-c3ccc(C(C)C)cc3Br)c2n1	> 10000	–
Cc1ccc2ccn(-c3ccc(C(C)C)cc3Br)c2n1	222	–
Cc1cc(Cl)c2ccn(-c3ccc(C(C)C)cc3Br)c2n1	67	–
Cc1cc(-c2ccccc2)c2c(C#N)cn(-c3ccc(C(C)C)cc3Br)c2n1	34	–
Cc1ccc2c(C#N)cn(-c3ccc(C(C)C)cc3Br)c2n1	1280	–
Cc1cc(=O)[nH]c2c1c(C#N)cn2-c1ccc(C(C)C)cc1Br	> 10000	–
Cc1cc(C)c2c(C(N)=O)cn(-c3ccc(C(C)C)cc3Br)c2n1	> 10000	–
Cc1cc(C)nc(Nc2ccc(C(C)C)cc2Br)n1	> 10000	–
CCN(c1cc(C)nc(C)n1)c1ccc(C(C)C)cc1Br	> 1000	–
Cc1cc(C)nc(N(C)c2ccc(C(C)C)cc2I)n1	48	–
Cc1cc(Cl)nc2c1ccn2-c1ccc(C(C)C)cc1Br	79	–
CCN(c1nc(C)nc(N2CCOCC2)n1)c1c(Br)cc(OC)cc1OC	43	–
CCN(c1nc(C)cc(N2CCOCC2)n1)c1ccc(C(C)C)cc1Br	22	–
CCN(c1nc(C)cc(C)n1)c1c(Br)cc(OC)cc1OC	5	–
Cc1cc(N2CCOCC2)c2ccn(-c3ccc(C(C)C)cc3Br)c2n1	28	–
